Screens (PubChem)
MLL AF4-AF9 inh – inhibitors of AF4 peptide binding to AF9, primary screen, biochemical, AlphaScreen, biotin-AF4 peptide, FLAG-AF9, single point. 0.47% of 350,000 active. Protein AF-9 (Homo sapiens), P42568. AID 651704, 2012. inhibition, % at 10 µM;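 active means every replicate reaching a set inhibition limit, whatever the replicate mean, cut at about 25% in these data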;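 further: 0% = plate neutral control median and 100% = total signal loss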
S100A4 MyoIIA – inhibitors of S100A4-myosin IIA peptide binding, primary screen, biochemical, fluorescence polarization, TAMRA-MyoIIA peptide; AID 652163, 2013; inhibition, % at 10.7 µM; 0.14% of 360,000 active;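 active means mean inhibition of at least 70% across replicates, with every replicate also reaching that level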
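Test system: S100A4 monomer protein. Medium: HEPES buffer with Ca2+, pH 7.2. Reagent: fluorescent myosin IIA peptide, 5 nM. Compound dosing: single-point compound testing. Timing: 5 min between mix addition and reading. Benchmarks: DMSO neutral and TFP positive wells.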
SIRT5 inh – SIRT5 desuccinylase inhibitors, primary screen, biochemical, fluorescence imaging, single point, set 5. NAD-dependent protein deacylase sirtuin-5, mitochondrial (Homo sapiens), Q9NXA8. Purified SirT5, succinyl-peptide AMC, trypsin-coupled fluorescence. inhibition, % at 15 µM. 1.1% of 330,000 active; in the data active means inhibition above about 15%
ERAP1 inh – human ERAP1 aminopeptidase inhibitors, primary screen, biochemical, single point, plate reader | recombinant ERAP1, Leu-AMC fluorescence, 60 min | inhibition, % at 10.7 µM | 0.15% of 340,000 active | AID 652197, 2013;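 active means mean replicate inhibition of at least 30%, or all replicates individually reaching that 30% level; inactive means mean below 30% and not every replicate reaching it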;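 further: 0% = neutral control wells and 100% = L-leucinethiol positive control wells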
E-sel inducer – E-selectin induction in HUVECs, primary screen, imaging, HUVEC, immunofluorescence imaging, single point. activation, % at 7.58 µM. normalized: neutral wells 0, TNF-alpha wells 100. P16581. AID 686992, 2013. 0.37% of 260,000 active;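 active means mean E-selectin-positive cell signal at least 10% of the positive control, reached in at least 60% of replicates, without over 20% cell loss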
Target sequence (P16581 whole entry, looked up): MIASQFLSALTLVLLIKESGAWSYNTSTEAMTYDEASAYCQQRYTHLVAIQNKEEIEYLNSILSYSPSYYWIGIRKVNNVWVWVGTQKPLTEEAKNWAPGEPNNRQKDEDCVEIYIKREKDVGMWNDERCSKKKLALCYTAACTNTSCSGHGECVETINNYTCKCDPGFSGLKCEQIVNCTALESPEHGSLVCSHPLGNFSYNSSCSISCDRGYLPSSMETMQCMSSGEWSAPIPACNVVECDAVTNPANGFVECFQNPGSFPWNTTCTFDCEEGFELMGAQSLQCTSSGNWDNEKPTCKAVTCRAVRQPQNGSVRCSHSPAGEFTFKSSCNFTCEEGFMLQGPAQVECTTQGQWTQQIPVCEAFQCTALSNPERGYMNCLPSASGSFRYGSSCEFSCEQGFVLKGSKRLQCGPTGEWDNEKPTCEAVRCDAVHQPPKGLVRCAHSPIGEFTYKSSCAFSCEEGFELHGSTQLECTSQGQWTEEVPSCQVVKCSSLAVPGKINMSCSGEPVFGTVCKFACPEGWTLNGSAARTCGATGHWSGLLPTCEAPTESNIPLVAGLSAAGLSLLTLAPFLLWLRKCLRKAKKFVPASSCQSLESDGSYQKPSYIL
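Test system: HUVEC | Signal: Immunofluorescence imaging | Read-out: Percent E-selectin-positive cells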
Ecoli rRNA inh – reduced GFP signal of wild-type E. coli, primary screen, bacterial rRNA inhibitor project, GFP/RFP fluorescence, OD600, single point; E. coli WT GFP vs humanized-ribosome RFP mutants, 24 h; hits give low values; DMSO median 0, no signal -100; GFP signal change (wild-type ribosome), % (no concentration beside the values); 1.6% of 350,000 active;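 active means significant combined selectivity score with lowered wild-type GFP, culture density cut under 30%, mutant RFP and density less affected; inactive means any of these conditions unmet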
* marks the source's active call; other numbers are inactive results; . = not tested or not shown; ! = not active in a repeat. This is a sample that favours compounds with a hit; in the whole collection about 3.4% have one here.

SMILES | MLL AF4-AF9 inh | S100A4 MyoIIA | SIRT5 inh | ERAP1 inh | E-sel inducer | Ecoli rRNA inh
CN1C(=O)NC(c2ccccc2[N+](=O)[O-])C2=C1CCCC2=O (centres undefined) | -3 | 117* | 2 | 3 | 0 | -3
O=C(c1cc(COc2ccc(F)cc2F)on1)N1CC[C@@H]2CCCC[C@H]2C1 | -1 | -3 | -3 | -1 | -1 | 8
COc1ccc(NC(=O)Nc2ccc3c(c2)C(=O)N([C@@H](C)CO)C[C@@H](C)[C@H](CN(C)Cc2ccc(C(=O)O)cc2)OCCCC[C@H](C)O3)cc1 | 0 | 5 | 4 | -24 | 0 | 0
CO[C@H]1CN(C)C(=O)c2ccc(NC(=O)c3ccc4c(c3)OCO4)cc2OC[C@H](C)N(CCC(F)(F)F)C[C@H]1C | 3 | -1 | 3 | -4 | 0 | -6
CN(C)CCNC(=O)C(=O)c1c(-c2ccccc2)cc2ccccn12 | 0 | 5 | -4 | 4 | . | 20
CO[C@H]1CN(C)C(=O)c2ccc(NC(=O)c3cc(C)on3)cc2OC[C@@H](C)N(C)C[C@H]1C | -2 | 2 | -3 | 0 | 0 | 1
Cc1ccc(CN2CCN(CC(=O)N3CCC(C(N)=O)CC3)C2=O)cc1 | 41* | 0 | 5 | 4 | 1 | 1
C[C@H](CO)N1C[C@H](C)[C@H](CN(C)Cc2ccc(Oc3ccccc3)cc2)Oc2cc(-c3ccncc3)ccc2S1(=O)=O | -1 | -6 | 1 | 1 | 1 | -5
O=C(C[C@H]1CC[C@@H](NC(=O)c2cccnc2)[C@@H](CO)O1)NCCN1CCCCC1 | -1 | -13 | 0 | -10 | 0 | -3
O=C1C(N2CCOCC2)=Cc2cccc3cccc1c23 | 2 | 90* | . | 2 | 0 | 56
Cc1cccnc1NC(=O)c1sc2ccccc2c1Cl | 0 | -30 | -2 | -1 | 0 | -14
O=C(CN(Cc1ccccc1)S(=O)(=O)c1ccccc1)N/N=C/c1ccccc1[N+](=O)[O-] | 3 | 2 | -2 | -3 | . | -19*
C[C@@H]1CN([C@@H](C)CO)C(=O)c2cc(NC(=O)Nc3ccc(C(F)(F)F)cc3)ccc2O[C@@H](C)CCCCO[C@@H]1CN(C)C(=O)CCCN(C)C | . | . | . | . | 0 | -1
C[C@@H]1CCCCO[C@H](CN(C)C(=O)C2CCCCC2)[C@H](C)CN([C@@H](C)CO)C(=O)c2cc(NC(=O)Nc3ccc4c(c3)OCO4)ccc2O1 | 4 | -6 | 10 | 10 | 1 | -3
CCN1CCN(C(=O)/C=C/c2ccc(F)cc2)CC1 | 2 | -3 | 18* | . | . | -5
Oc1c(Br)cc(Br)cc1CNc1cccc2cccnc12 | 1 | 3 | 2 | -1 | 0 | -22*
Cc1cc(C(=O)N/N=C/c2ccc(-c3cccc(Cl)c3)o2)n[nH]1 | 0 | 8 | -3 | 5 | 0 | -23*
CN1CCN(CCCNC(=O)c2ccc(/C=C3/Sc4ccccc4N(Cc4cccc(Cl)c4)C3=O)cc2)CC1 | 27* | -3 | 0 | 5 | . | -50
CC1=C(/C=C/C(C)=C/C=C/C(C)=C/CO)C(C)(C)CCC1 | -5 | -17 | 26* | 1 | . | -1
C[C@H](CO)N1C[C@H](C)[C@@H](CN(C)Cc2ccc(C(F)(F)F)cc2)Oc2c(NS(C)(=O)=O)cccc2C1=O | . | . | -5 | . | 198* | 4
COc1ccc2c3c([nH]c2c1)[C@@H](CO)N(S(C)(=O)=O)CC31CCN(Cc2cccc(F)c2)CC1 | 27* | . | . | . | 0 | -3
C=CC(=O)N1C/C(=C/c2ccccc2)C(=O)/C(=C\c2ccccc2)C1 | 8 | -1 | . | 3 | 0 | -44*
Cn1c(=O)c2sccc2n2c(CCCC(=O)N3CCN(c4ccccn4)CC3)nnc12 | 2 | 111* | -1 | 0 | . | -4
COc1ccc(S(=O)(=O)N(C)C[C@@H]2Oc3c(NC(=O)c4ccncc4)cccc3C(=O)N([C@@H](C)CO)C[C@H]2C)cc1 | -2 | -4 | 17* | 1 | -9 | -2
O=[N+]([O-])c1ccc(/C=N\N2CCN(Cc3ccccc3Cl)CC2)cc1 | 1 | -2 | . | -2 | 0 | .
SMILES | MLL AF4-AF9 inh | S100A4 MyoIIA | SIRT5 inh | ERAP1 inh | E-sel inducer | Ecoli rRNA inh
CCCC(=O)Nc1ccc2c(c1)OC[C@H](C)N(C(=O)c1ccccc1F)C[C@@H](C)[C@H](OC)CN(C)C2=O | . | . | . | . | 0 | 2
CC=Cc1ccc2n(c1=O)C[C@@H]1[C@@H](CO)[C@H](C(=O)N3CCCCC3)[C@H]2N1C(=O)C1CC1 (mixture of isomers) | -1 | -3 | -3 | 1 | 0 | 2
COc1cccc(-c2ccc3c(c2)[C@@H]2[C@@H](CCN2C(=O)NC2CCCCC2)[C@H](CO)N3C)c1 | 22 | 2 | -7 | -2 | 0 | -1
N#C/C(=C\c1c[nH]c2ccccc12)C(=O)NC1CCCC1 | 9 | -10 | 1 | 2 | 1 | -35*
Oc1cccc(C=NN=C2c3ccccc3-c3ccccc32)c1 | 16 | 5 | 8 | 2 | 0 | -34*
CC1CC(C)CN(C(=S)SCc2nc(N)nc(Nc3ccccc3)n2)C1 (centres undefined) | -5 | -2 | -1 | 0 | 0 | -22*
CNc1nc(Cl)nc2ncn(C)c12 | -3 | -3 | 16* | -6 | 0 | 22
COc1cccc(C(=O)CSc2nnc(COc3cccc4cccnc34)o2)c1 | 4 | -3 | -4 | -1 | . | -35*
Cc1ccc2nc(-c3ccc(N)cc3)sc2c1 | -4 | -1 | -7 | -4 | 0 | -44*
COc1ccc(C(=O)c2c(-c3ccc(OC)cc3)oc3ccc(-c4cc(OC)c(OC)c(OC)c4)cc23)cc1 | -10 | -1 | -4 | 1 | 0 | 5
COc1ccc(C(CCN2CCCC2)c2c(OC)cc(OC)c3c(-c4ccccc4)cc(=O)oc23)cc1 (centres undefined) | 15 | -1 | . | . | 0 | 5
CC=Cc1ccc2n(c1=O)C[C@H]1[C@H](CO)[C@@H](C(=O)N(C)C)N(CC3CCOCC3)[C@@H]21 (mixture of isomers) | -1 | 8 | -1 | 0 | 0 | -1
C[C@@H]1CN([C@@H](C)CO)C(=O)c2c(c3ccccc3n2C)-c2ccccc2CO[C@H]1CN(C)Cc1ccc2c(c1)OCCN2C | 39* | -7 | 3 | -3 | -1 | 0
